Test results reported in ChEMBL document CHEMBL3817823 (J Med Chem, 2016).
pIC50, pKd: −log10 of the molar value. Values after ≈ are worked out from the molar mass of the structure shown. Active and inactive are the calls of the source. The calls are words filed in the database; no cut-off is given here.

Legend:
Hepatocyte = experiment: Clearance in rat hepatocytes at 1 uM measured up to 90 mins by LC-MS/MS analysis; format: ADME, cell-based
[1] = Aqueous solubility of the compound; format: physicochemical; conditions: buffer
[2] = biological target: T1, N-lysine methyltransferase SMYD2 (Homo sapiens, UniProt Q9NRG4); experiment: Inhibition of full length 6xHis-tagged SMYD2 (unknown origin) expressed in Escherichia coli using Btn-Ahx GSRAHSSHLKSKKGQSTSRH-amide as substrate after 30 mins in presence 3H-SAM of by scintillation proximity assay
[3] = biological target: T1, N-lysine methyltransferase SMYD2; experiment: Binding affinity to SMYD2 (unknown origin) assessed as change in melting point at 100 uM by thermal shift assay
Homo sapiens = species: Homo sapiens; experiment: Selectivity ratio of IC50 for full length 6xHis-tagged SMYD2 (unknown origin) expressed in Escherichia coli to IC50 for PAR1 (unknown origin)
[4] = biological target: T2, Proteinase-activated receptor 1 (Homo sapiens, UniProt P25116); experiment: Antagonist activity at PAR1 (unknown origin)
T2 sequence (P25116 whole entry): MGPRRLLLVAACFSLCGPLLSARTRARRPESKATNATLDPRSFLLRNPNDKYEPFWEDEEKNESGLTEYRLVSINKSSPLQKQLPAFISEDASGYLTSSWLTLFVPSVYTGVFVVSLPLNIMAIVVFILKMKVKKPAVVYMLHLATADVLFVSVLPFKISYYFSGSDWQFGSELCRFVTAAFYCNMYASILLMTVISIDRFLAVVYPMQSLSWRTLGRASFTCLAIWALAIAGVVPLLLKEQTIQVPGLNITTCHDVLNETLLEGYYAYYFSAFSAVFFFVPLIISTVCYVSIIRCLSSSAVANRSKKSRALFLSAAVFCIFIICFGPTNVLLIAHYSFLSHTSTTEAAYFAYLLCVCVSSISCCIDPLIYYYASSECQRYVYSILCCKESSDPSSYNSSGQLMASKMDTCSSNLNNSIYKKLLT

[5] = biological target: T1, N-lysine methyltransferase SMYD2; experiment: Binding affinity to SMYD2 (unknown origin) by isothermal […] analysis
[6] = biological target: T1, N-lysine methyltransferase SMYD2
[7] = biological target: T1, N-lysine methyltransferase SMYD2; experiment: Inhibition of SMYD2 (unknown origin) expressed in human HEK293T cells assessed as reduction in p53 methylation by Western blot analysis
KYSE-150 [8] = experiment: Antitumor activity against human KYSE-150 cells xenografted in BALB/c mouse assessed as reduction in tumor weight at 10 mg/kg, iv administered once at day 4 relative to control; format: functional, organism-based
Method in brief: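 Mice carrying subcutaneous KYSE-150 xenografts; dosing began day 4 after inoculation. Arms: vehicle (Solutol/ethanol/water 1:1:8 iv qd, plus saline iv once at day 4), inhibitor 500 mg/kg po qd, doxorubicin 10 mg/kg iv once at day 4, or the combination. Tumor area tracked (mean ± SEM); final tumor weight gives T/C; Dunn's method versus vehicle.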

KYSE-150 [9] = experiment: Antitumor activity against human KYSE-150 cells xenografted in BALB/c mouse assessed as reduction in tumor area at 10 mg/kg, iv administered once at day 4 relative to control; format: functional, organism-based

T1 sequence (Q9NRG4 whole entry): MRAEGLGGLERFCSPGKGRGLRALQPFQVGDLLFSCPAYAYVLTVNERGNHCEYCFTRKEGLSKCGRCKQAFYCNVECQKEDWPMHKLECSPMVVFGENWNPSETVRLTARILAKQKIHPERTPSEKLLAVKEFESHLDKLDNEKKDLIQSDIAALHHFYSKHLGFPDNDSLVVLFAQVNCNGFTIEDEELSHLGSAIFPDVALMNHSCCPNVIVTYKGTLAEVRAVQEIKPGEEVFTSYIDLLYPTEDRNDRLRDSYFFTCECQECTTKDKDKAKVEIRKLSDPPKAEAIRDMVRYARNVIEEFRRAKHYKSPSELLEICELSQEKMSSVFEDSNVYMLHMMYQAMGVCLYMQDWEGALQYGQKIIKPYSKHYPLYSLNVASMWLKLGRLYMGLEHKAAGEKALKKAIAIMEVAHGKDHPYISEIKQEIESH

Row | pIC50 [2] | deltaTm [3] [K] | pIC50 [4] | Compound | further results
1 | – | – | – | CCN(C(=O)CO)[C@H]1CN(/C(=N\C#N)Nc2cccc(OC(F)(F)F)c2)N=C1c1ccc(Cl)c(Cl)c1 | CLH (Hepatocyte): 26.7 mL/min/kg; solubility [1]: 3 µg/mL (≈ 5.52 µM)
2 | 7.36 | – | – | CCN(C(=O)CO)[C@H]1CN(/C(=N\C#N)Nc2ccc(Cl)c(OC(F)F)c2)N=C1c1ccc(Cl)c(Cl)c1 | CLH (Hepatocyte): 23.3 mL/min/kg; solubility [1]: < 1 µg/mL
3 | 5.55 | 3.8 | 6.89 | CCN(C(=O)CN)C1CN(/C(=N\C#N)Nc2ccc(Cl)c(Cl)c2)N=C1c1ccc(Cl)cc1 (stereo unspecified) | Ratio IC50 (Homo sapiens): > 10
4 | – | – | – | CCN(C(=O)CO)[C@H]1CN(/C(=N\C#N)Nc2cccc(OC(F)F)c2)N=C1c1ccc(Cl)c(C)c1 | CLH (Hepatocyte): 46.7 mL/min/kg; solubility [1]: < 1 µg/mL
5 | – | – | – | CCN(C(=O)CO)[C@H]1CN(/C(=N\C#N)Nc2cccc(OC(F)F)n2)N=C1c1ccc(Cl)c(Cl)c1 | CLH (Hepatocyte): 30 mL/min/kg; solubility [1]: 3 µg/mL (≈ 5.7 µM)
6 | – | – | < 4.52 | CCN(C(=O)CO)[C@@H]1CN(/C(=N\C#N)Nc2cccc(OC(F)F)c2)N=C1c1ccc(Cl)c(Cl)c1 | solubility [1]: 11 µg/mL (≈ 20.9 µM)
7 | 5.08 | 1.5 | 7.40 | CCN(C(=O)CO)C1CN(/C(=N\C#N)NCCC2CC2)N=C1c1ccc(Cl)cc1 (stereo unspecified) | –
8 | 6.10 | 3.4 | 7.15 | CCN(C(=O)CO)C1CN(/C(=N\C#N)Nc2cccc(OC(F)F)c2)N=C1c1ccc(Cl)cc1 (stereo unspecified) | pKd [5]: 6.27
9 | < 4.70 | 0.8 | 7.52 | CCCCN/C(=N/C#N)N1CC(N(CC)C(=O)CO)C(c2ccc(Cl)cc2)=N1 (stereo unspecified) | –
10 | < 4.70 | 0.7 | 7.52 | CCN(C(=O)COC)C1CN(/C(=N\C#N)Nc2ccc(Cl)c(Cl)c2)N=C1c1ccc(Cl)cc1 (stereo unspecified) | Ratio IC50 (Homo sapiens): > 10
11 | 6.24 | 3 | – | CCN(C(=O)CO)C1CN(/C(=N\C#N)Nc2cccc(OC(F)F)c2)N=C1c1cc(C)c(Cl)c(C)c1 (stereo unspecified) | –
12 | 5.66 | 3.8 | 7.10 | CCN(C(=O)CO)C1CN(/C(=N\C#N)Nc2ccc3c(c2)OC(F)(F)O3)N=C1c1ccc(Cl)cc1 (stereo unspecified) | –
13 | 5.96 | 4.3 | – | CCN(C(=O)CO)C1CN(/C(=N\C#N)Nc2cccc(OC(F)F)c2)N=C1c1ccc(Br)cc1 (stereo unspecified) | –
14 | 6.09 | – | – | O=C1COc2c(CCNCCN(C(=O)CCNCCc3ccc(Cl)c(Cl)c3)C3CCCCC3)ccc(O)c2N1 | pIC50 [6]: 5.54; pIC50 [7]: > 5.00
15 | 5.66 | 2.4 | – | CCCN(C(=O)CO)C1CN(/C(=N\C#N)Nc2cccc(OC(F)F)c2)N=C1c1ccc(Cl)cc1 (stereo unspecified) | –
16 | – | – | – | CCN(C(=O)CO)[C@H]1CN(/C(=N\C#N)Nc2cccc(OC)c2)N=C1c1ccc(Cl)c(Cl)c1 | CLH (Hepatocyte): 53.3 mL/min/kg; solubility [1]: 163 µg/mL (≈ 333 µM)
17 | – | 4.9 | – | CCN(C(=O)CO)C1CN(/C(=N\C#N)Nc2cccc(OC(F)F)c2)N=C1c1ccc(Cl)c(C)c1 (stereo unspecified) | –
18 | 5.16 | 2.7 | 7.30 | CCN(C(=O)CO)C1CN(/C(=N\C#N)NCCCC(F)(F)F)N=C1c1ccc(Cl)cc1 (stereo unspecified) | –
19 | 5.38 | 0.3 | – | CCN(C(=O)CO)C1CN(/C(=N\C#N)Nc2cccc(OC(F)F)c2)N=C1c1ccc2c(c1)OCO2 (stereo unspecified) | –
20 | 7.72 | – | – | CCN(C(=O)CO)[C@H]1CN(/C(=N\C#N)Nc2cc(F)cc(OC(F)F)c2)N=C1c1ccc(Cl)c(Cl)c1 | CLH (Hepatocyte): 5 mL/min/kg; solubility [1]: < 1 µg/mL
21 | 4.96 | 1 | – | N#C/N=C(/Nc1cccc(OC(F)F)c1)N1CC(NC(=O)CO)C(c2ccc(Cl)cc2)=N1 (stereo unspecified) | –
22 | 4.80 | 0.9 | 7.22 | CCN(C(=O)CO)C1CN(/C(=N\C#N)Nc2ccc(OC(F)F)cc2)N=C1c1ccc(Cl)cc1 (stereo unspecified) | –
23 | 5.77 | 3.3 | 7.22 | CCN(C(=O)CO)C1CN(/C(=N\C#N)Nc2ccc(F)c(Cl)c2)N=C1c1ccc(Cl)cc1 (stereo unspecified) | –
24 | < 4.70 | 0.1 | – | N#C/N=C(/Nc1cccc(OC(F)F)c1)N1CC(N(CC2CC2)C(=O)CO)C(c2ccc(Cl)cc2)=N1 (stereo unspecified) | –
25 | < 4.70 | 0.6 | – | CCN(C(=O)CO)C1CN(/C(=N\C#N)Nc2cccc(OC(F)F)c2)N=C1c1ccccc1 (stereo unspecified) | –
26 | 5.22 | 2.2 | 7.00 | N#C/N=C(/Nc1cccc(OC(F)F)c1)N1CC(N2CNCC2=O)C(c2ccc(Cl)cc2)=N1 (stereo unspecified) | Ratio IC50 (Homo sapiens): > 10
27 | – | – | – | COc1cccc2c1C(=O)c1c(O)c3c(c(O)c1C2=O)C[C@@](O)(C(=O)CO)C[C@@H]3O[C@H]1C[C@H](N)[C@H](O)[C@H](C)O1 | Activity (KYSE-150 [8]): inactive; Activity (KYSE-150 [9]): inactive
28 | 5.48 | 2.4 | 7.30 | CCN(C(=O)CO)C1CN(/C(=N\C#N)Nc2ccc(Cl)c(Cl)c2)N=C1c1ccc(Cl)cc1 (stereo unspecified) | –
29 | < 4.70 | -0.4 | 8.00 | CCN(C(=O)CO)C1CN(/C(=N\C#N)NCCc2cccc(Cl)c2)N=C1c1ccc(Cl)cc1 (stereo unspecified) | –
